ChEMBL document CHEMBL1139318, “Tyrosinase inhibitory effects of 1,3-diphenylpropanes from Broussonetia kazinoki” (Bioorg Med Chem, 2009)

Assays:
Tyrosinase [1] = target: T1, Tyrosinase (Agaricus bisporus, UniProt O42713); test: Inhibition of mushroom tyrosinase by kinetic based assay; settings: read-out: Ki(app)
T1 sequence (O42713 whole entry): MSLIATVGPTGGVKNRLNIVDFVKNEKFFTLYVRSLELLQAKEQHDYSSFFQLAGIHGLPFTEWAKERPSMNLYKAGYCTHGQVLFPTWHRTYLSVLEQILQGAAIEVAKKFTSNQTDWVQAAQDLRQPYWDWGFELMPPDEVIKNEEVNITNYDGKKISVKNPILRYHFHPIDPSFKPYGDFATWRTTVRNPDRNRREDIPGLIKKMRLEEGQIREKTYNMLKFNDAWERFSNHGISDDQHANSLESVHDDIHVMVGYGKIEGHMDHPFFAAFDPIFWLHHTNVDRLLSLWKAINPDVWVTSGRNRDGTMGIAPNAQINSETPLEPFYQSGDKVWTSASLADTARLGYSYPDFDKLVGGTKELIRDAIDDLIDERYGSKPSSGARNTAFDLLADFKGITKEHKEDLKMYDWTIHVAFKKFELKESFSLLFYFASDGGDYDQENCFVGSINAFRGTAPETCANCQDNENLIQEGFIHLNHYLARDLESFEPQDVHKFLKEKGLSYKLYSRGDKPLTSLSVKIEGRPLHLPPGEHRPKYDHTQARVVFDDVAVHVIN
Outline: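 Time-dependent assay with L-tyrosine substrate in 0.25 M phosphate buffer (pH 6.8) at 30 °C. Activity was monitored continuously for 15 min, giving 20 points at 30 s intervals, at several inhibitor concentrations and fixed substrate. kobs came from the slow-binding equation or from ln(residual activity) versus preincubation time. k3, k4 and Kiapp came from kobs versus [I] by the Morrison–Walsh method, using nonlinear regression.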

Tyrosinase [2] = target: T1, Tyrosinase; test: Inhibition of monophenolase activity of mushroom tyrosinase using as L-tyrosine substrate
Outline: (§1)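 Mushroom tyrosinase (144 units) was added to 0.25 M phosphate buffer (pH 6.8) with substrate: L-tyrosine for monophenolase or L-DOPA for diphenolase. Substrate was added as 200 µL of a 2.7 mM L-tyrosine or 5.4 mM L-DOPA stock. Samples were 10 mM EtOH stocks. Dopachrome formation was read at 475 nm at 30 °C. Runs were triplicate, and IC50 came from a logistic curve fit.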

Tyrosinase [3] = target: T1, Tyrosinase; test: Inhibition of monophenolase activity of mushroom tyrosinase using as L-tyrosine substrate by Lineweaver-Burke plot based kinetic assay
Tyrosinase [4] = target: T1, Tyrosinase; test: Inhibition of diphenolase activity of mushroom tyrosinase using as L-DOPA substrate; outline: as §1
Tyrosinase [5] = target: T1, Tyrosinase; test: Inhibition of diphenolase activity of mushroom tyrosinase using as L-DOPA substrate by Lineweaver-Burke plot based kinetic assay
Outline: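 Diphenolase kinetics used 0.25 M phosphate buffer (pH 6.8) at 30 °C, reading dopachrome at 475 nm. L-DOPA concentration was varied at several fixed inhibitor concentrations. Reciprocal velocity was plotted against 1/[L-DOPA] (Lineweaver–Burk), and inhibition type and Ki were read from the line pattern.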

Ki (Tyrosinase [1]) [µM]	IC50 (Tyrosinase [2]) [µM]	Ki (Tyrosinase [3]) [µM]	IC50 (Tyrosinase [4]) [µM]	Ki (Tyrosinase [5]) [µM]	SMILES
0.0485	0.43	0.23	0.57	0.29	CC(C)=CCc1cc(CCCc2ccc(O)cc2O)ccc1O [BROUSSONIN C]
–	15.5	10.8	22.8	11.2	C=CC(C)(C)c1cc(CCCc2cc(O)c(O)c(CC=C(C)C)c2CC=C(C)C)c(O)cc1O [KAZINOL C]
–	165	–	> 200	–	C=CC(C)(C)c1cc(CCCc2cc(O)c3c(c2CC=C(C)C)CCC(C)(C)O3)c(O)cc1O [KAZINOL D]
0.181	0.96	0.41	1.7	0.77	CC(C)=CCc1c(CCCc2ccc(O)cc2O)cc(O)c(O)c1CC=C(C)C [KAZINOL F]
0.87	17.9	9.12	26.9	15.6	C=CC(C)(C)c1cc(CCCc2cc(O)c(O)c(CC3OC3(C)C)c2CC=C(C)C)c(O)cc1O (stereo not drawn) [KAZINOL S]
–	103	–	> 200	–	C=CC(C)(C)c1cc(CCCc2cc(O)c3c(c2CC=C(C)C)CC(C(C)(C)O)O3)c(O)cc1O (stereo not drawn) [KAZINOL T]
